Series [1] concerns the target T1, Glucagon receptor (Rattus norvegicus, UniProt P30082). Nature of the series: Displacement of [125I]glucagon from glucagon receptor in rat hepatocyte membranes after 30 mins by gamma-counting. Format: cell membranes. Put shortly: (§1)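 Rat liver was homogenized in 20 volumes of 50 mM Tris–HCl (pH 7.2) and the membrane pellet collected by two 30,000g spins of 15 min each. Membranes were resuspended in Tris–HCl pH 7.2 with 1 mg/mL BSA and 0.1 mg/mL bacitracin. Incubation was with [125I]glucagon (final 50 pM) at 25 °C for 30 min, then filtration onto PEI-treated GF/C filters and gamma counting. Inhibition is relative to binding without compound, after subtracting nonspecific binding with excess glucagon. Run in duplicate.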
(In general: In a radioligand displacement assay an active substance lowers the binding of a labelled ligand.)

For series [2], the target named is Glucagon receptor (Rattus norvegicus) (UniProt P30082). Nature of the series: Displacement of [125I]glucagon from glucagon receptor in rat hepatocyte membranes at 10 uM after 30 mins by gamma-counting. The class given is cell membranes. Put shortly:
as §1

In series [3] the target is Voltage-gated inwardly rectifying potassium channel KCNH2 (Homo sapiens, UniProt Q12809). Nature of the series: Inhibition of human ERG.
Sequence of Voltage-gated inwardly rectifying potassium channel KCNH2 (Q12809 whole entry): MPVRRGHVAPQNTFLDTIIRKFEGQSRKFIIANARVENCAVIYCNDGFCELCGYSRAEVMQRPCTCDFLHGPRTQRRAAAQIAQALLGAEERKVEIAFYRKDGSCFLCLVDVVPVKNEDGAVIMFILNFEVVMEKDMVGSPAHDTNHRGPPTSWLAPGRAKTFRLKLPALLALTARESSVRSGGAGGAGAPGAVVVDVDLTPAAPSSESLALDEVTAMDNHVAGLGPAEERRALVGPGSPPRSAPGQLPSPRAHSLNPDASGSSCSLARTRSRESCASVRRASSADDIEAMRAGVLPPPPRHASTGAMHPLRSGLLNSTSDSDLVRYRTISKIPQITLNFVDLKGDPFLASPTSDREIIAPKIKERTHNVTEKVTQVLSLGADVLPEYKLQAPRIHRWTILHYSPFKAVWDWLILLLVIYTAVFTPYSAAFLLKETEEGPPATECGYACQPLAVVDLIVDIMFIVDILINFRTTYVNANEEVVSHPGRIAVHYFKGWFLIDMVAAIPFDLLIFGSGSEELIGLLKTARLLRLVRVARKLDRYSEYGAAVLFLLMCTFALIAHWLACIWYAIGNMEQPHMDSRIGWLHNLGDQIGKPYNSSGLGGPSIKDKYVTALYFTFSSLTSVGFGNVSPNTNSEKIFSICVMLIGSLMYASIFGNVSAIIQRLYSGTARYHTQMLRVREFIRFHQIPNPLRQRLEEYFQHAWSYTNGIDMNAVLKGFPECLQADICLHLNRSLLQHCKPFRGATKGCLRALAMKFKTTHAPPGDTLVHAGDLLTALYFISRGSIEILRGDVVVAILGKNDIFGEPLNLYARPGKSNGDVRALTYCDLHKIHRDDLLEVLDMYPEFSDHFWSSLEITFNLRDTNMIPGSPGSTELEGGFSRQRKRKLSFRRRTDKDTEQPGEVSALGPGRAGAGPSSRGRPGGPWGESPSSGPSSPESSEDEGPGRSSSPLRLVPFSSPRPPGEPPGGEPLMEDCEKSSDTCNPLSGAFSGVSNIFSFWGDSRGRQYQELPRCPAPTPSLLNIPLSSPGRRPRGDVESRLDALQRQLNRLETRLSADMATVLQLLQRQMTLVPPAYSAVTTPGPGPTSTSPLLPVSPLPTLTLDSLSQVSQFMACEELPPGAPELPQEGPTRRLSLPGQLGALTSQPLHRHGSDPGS
The nature of series [4]: Oral bioavailability in rat at 1 mg/kg. The class given is ADME, organism-based. The following applies: in vivo.
For series [5], the target named is T1, Glucagon receptor. Nature of the series: Inhibition of glucagon-induced glucagon receptor-mediated cAMP production in rat hepatocytes after 15 mins by cAMP dynamic2 assay. The class given is functional, cell-based, Hepatocyte. Summed up: (§2)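 Hepatocytes were suspended in HCM medium, seeded on collagen-coated wells and incubated for 5 h. Compound in DMEM with 20 mM HEPES, 0.1% BSA and 0.5 mM IBMX was preincubated for 15 min at room temperature. Glucagon was then added for 5 min at room temperature. Cells were lysed with 0.5 M HCl for 10 min and neutralized with Tris–HCl pH 8.0. Supernatant cAMP was quantified with the cAMP dynamic2 kit.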
On the technique in general: cAMP levels reflect the balance of adenylyl cyclase and phosphodiesterase activity.

The nature of series [6]: Inhibition of sodium channel site 2 (unknown origin). The arrangement: species or system Homo sapiens.
Series [7] can be described thus: Inhibition of glucagon-induced glucagon receptor-mediated cAMP production in dog hepatocytes after 15 mins by cAMP dynamic2 assay. The class given is cell-based. The settings on record: Canis lupus familiaris, Hepatocyte, 0.25 h. Put shortly: as §2
In series [8] the test system is Rattus norvegicus. Nature of the series: Inhibition of glucagon-induced glucose elevation in rat at 30 mg/kg, po administered 30 mins prior challenge measured up to 6 hrs. The class given is functional, organism-based. The arrangement: dose 30 mg/kg. Put shortly: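 Normal rats were dosed orally 30 min before an intravenous glucagon challenge, with blood sampled afterwards for glucose. Values are mean ± SEM, n = 6 per group; Dunnett multiple comparison test.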

The subject of series [9] is Rattus norvegicus. Nature of the series: Inhibition of glucagon-induced glucose elevation in normal rat at 30 mg/kg, po administered 30 mins prior challenge measured up to 6 hrs.
In series [10] the target is Glucagon receptor (Homo sapiens, UniProt P47871). Nature of the series: Inhibition of glucagon-induced glucagon receptor-mediated cAMP production in human hepatocytes after 15 mins by cAMP dynamic2 assay. Format: functional, cell-based, Hepatocyte. Put shortly: as §2
Sequence of Glucagon receptor (Homo sapiens, UniProt P47871) (P47871 whole entry): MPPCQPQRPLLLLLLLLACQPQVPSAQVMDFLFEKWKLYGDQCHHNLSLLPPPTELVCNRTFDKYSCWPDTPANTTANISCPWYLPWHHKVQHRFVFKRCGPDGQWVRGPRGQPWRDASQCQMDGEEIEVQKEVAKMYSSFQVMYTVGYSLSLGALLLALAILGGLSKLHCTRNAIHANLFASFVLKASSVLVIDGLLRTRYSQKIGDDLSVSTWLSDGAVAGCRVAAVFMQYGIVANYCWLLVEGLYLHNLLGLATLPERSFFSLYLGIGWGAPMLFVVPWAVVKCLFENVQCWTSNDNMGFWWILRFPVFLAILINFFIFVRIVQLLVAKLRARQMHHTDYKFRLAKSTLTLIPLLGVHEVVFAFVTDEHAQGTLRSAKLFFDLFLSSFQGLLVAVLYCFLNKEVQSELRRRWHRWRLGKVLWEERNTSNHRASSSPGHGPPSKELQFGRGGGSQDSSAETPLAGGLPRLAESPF
Series [11] deals with Rattus norvegicus. Nature of the series: Volume of distribution at steady state in rat at 1 mg/kg, iv. Format: ADME, organism-based. The arrangement: dose 1 mg/kg, route intravenous. The settings on record: in vivo.
Series [12] is described as follows: Cmax in rat at 1 mg/kg, po. The class given is ADME, organism-based. Also on record: dose 1 mg/kg, route oral. The following applies: in vivo.
Series [13] deals with Glucagon-like peptide 1 receptor (Homo sapiens, UniProt P43220). Nature of the series: Inhibition of GLP-1R (unknown origin).
Sequence of Glucagon-like peptide 1 receptor (P43220 whole entry): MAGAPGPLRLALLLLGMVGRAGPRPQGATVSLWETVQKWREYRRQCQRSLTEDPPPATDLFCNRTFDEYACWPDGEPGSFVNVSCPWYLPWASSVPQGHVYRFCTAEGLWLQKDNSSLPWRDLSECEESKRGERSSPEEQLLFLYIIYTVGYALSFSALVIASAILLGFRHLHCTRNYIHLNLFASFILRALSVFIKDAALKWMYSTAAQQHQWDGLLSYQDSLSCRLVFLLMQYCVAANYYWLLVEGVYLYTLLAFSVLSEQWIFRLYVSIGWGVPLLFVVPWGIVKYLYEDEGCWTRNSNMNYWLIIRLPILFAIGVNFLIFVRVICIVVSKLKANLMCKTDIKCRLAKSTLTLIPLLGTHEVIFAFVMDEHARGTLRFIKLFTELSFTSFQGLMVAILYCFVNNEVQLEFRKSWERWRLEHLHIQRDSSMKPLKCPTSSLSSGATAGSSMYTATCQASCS
Series [14] in a line: Half life in rat at 1 mg/kg, po. The class given is ADME, organism-based. The arrangement: dose 1 mg/kg, route oral. The following applies: in vivo.
Series [15] concerns Rattus norvegicus. Nature of the series: Half life in rat at 1 mg/kg, iv. Format: ADME, organism-based. The arrangement: dose 1 mg/kg, route intravenous. The following applies: in vivo.

The values below come from ChEMBL document CHEMBL3352234, “Discovery of furan-2-carbohydrazides as orally active glucagon receptor antagonists” (Bioorg Med Chem Lett, 2014).

Structures are written as SMILES. Calls of active or inactive are those of the source. The calls are words filed in the database; no cut-off is given here.

In general, IC50 refers to the concentration at which inhibition is half-maximal. What is called inhibition is the percentage by which the read-out fell short of the control. The bioavailability is the share of a dose that reaches the circulation, judged against a reference dose that is usually intravenous. A low value points to little systemic uptake. What is called Vdss is the apparent volume that relates the amount in the body to the concentration in plasma or blood. Low values mean little distribution into tissue, high ones wide distribution into tissue. The Cmax is the peak of the concentration-time curve. The term half-life denotes the time in which the quantity being followed falls by half.

Sequence of Glucagon receptor (Rattus norvegicus) (P30082 whole entry): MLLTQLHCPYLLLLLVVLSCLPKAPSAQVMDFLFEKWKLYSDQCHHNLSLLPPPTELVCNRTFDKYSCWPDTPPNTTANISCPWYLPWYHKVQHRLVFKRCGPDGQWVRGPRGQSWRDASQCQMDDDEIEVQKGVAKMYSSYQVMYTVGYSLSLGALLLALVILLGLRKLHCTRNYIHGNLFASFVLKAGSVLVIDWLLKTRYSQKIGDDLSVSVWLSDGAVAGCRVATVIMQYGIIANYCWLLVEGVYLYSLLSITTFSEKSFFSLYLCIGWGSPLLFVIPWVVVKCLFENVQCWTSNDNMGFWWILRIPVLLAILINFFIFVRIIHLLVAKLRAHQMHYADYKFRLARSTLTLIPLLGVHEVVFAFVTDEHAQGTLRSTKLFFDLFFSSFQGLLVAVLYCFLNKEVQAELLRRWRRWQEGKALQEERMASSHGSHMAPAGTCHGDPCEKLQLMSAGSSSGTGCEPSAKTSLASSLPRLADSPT
T1 sequence (P30082 whole entry): as above

Consider `O=C(NNC(=O)c1occ(-c2ccccc2)c1-c1ccccc1)c1ccc(O)cc1`, for which the IC50 on Glucagon receptor [1] is 9500 nM. Besides, the inhibition in [2] came to 65%.

On to `O=C(NNC(=O)c1occ(-c2ccccc2)c1-c1ccccc1)c1ccc(O)nc1`, for which, at Glucagon receptor [1], the IC50 was 970 nM.

`O=C(NNC(=O)c1occ(-c2ccccc2)c1-c1ccccc1)c1ccccc1` gave an inhibition in series [2] of 42%.

`O=C(NNC(=O)c1cc(-c2ccccc2)co1)c1ccoc1` came in with an inhibition in [2] of 6%.

Take `CCCCCc1ccc(-c2ccoc2C(=O)NNC(=O)c2ccc(O)c([N+](=O)[O-])c2)cc1`: the IC50 was above 1000 nM in series [3]; 5.3 nM at Glucagon receptor [5]; above 1000 nM in [6]; 183 nM in series [7]; 292 nM against Glucagon receptor [10]; above 1000 nM in [13]. The bioavailability in [4] is 37%. Moreover, the inhibition entry with Rattus norvegicus [8] and in the series on Rattus norvegicus [9] was “Active” throughout. In the series with Rattus norvegicus [11], this compound showed a Vdss of 0.59 L/kg. The compound further displayed a Cmax in [12] of 411 ng/mL. The same compound showed a half-life in series [14] of 6.1 h. The same compound had a t1/2 in the series on Rattus norvegicus [15] of 5.9 h.

In series [2], `O=C(NNC(=O)c1occ(-c2ccccc2)c1-c1ccccc1)c1ccoc1` gave an inhibition of 73%.

In series [2], `O=C(NNC(=O)c1occ(-c2ccccc2)c1-c1ccccc1)c1ccc(O)c(O)c1` displayed an inhibition of 57%.

With `O=C(NNC(=O)c1occ(-c2ccccc2)c1-c1ccccc1)c1ccc(O)c(F)c1`, at Glucagon receptor [1], the IC50 came out at 1400 nM.

`COc1cc(C(=O)NNC(=O)c2occ(-c3ccccc3)c2-c2ccccc2)ccc1O` showed an IC50 at Glucagon receptor [1] of 9500 nM.

`O=C(NNC(=O)c1occ(-c2ccccc2)c1-c1ccccc1)c1ccc(O)c(Br)c1` yielded an IC50 on Glucagon receptor [1] of 270 nM.

As for `COc1ccc(C(=O)NNC(=O)c2occ(-c3ccccc3)c2-c2ccccc2)cc1`, the inhibition result in series [2] was “inactive”.

`O=C(NNC(=O)c1occ(-c2ccccc2)c1-c1ccccc1)c1ccco1` returned an inhibition in [2] of 50%.

On to `O=C(NNC(=O)c1occ(-c2ccccc2)c1-c1ccccc1)c1ccc(O)c(-c2ccccc2)c1`, for which the IC50 at Glucagon receptor [1] was above 10000 nM.

As for `O=C(NNC(=O)c1occ(-c2ccccc2)c1-c1ccccc1)c1ccc(O)c(Cl)c1`, the IC50 on Glucagon receptor [1] turned out to be 430 nM.

The compound `O=C(O)c1ccc(C(=O)NNC(=O)c2occ(-c3ccccc3)c2-c2ccccc2)cc1` had an inhibition in [2] of 61%.

`O=C(NNC(=O)c1occ(-c2ccccc2)c1-c1ccccc1)c1cccc(O)c1` yielded an inhibition in series [2] of 21%.

Compound `O=C(NNC(=O)c1occ(-c2ccccc2)c1-c1ccccc1)c1ccc(O)c([N+](=O)[O-])c1` gave an IC50 at Glucagon receptor [1] of 87 nM.
